Here are results for two compounds from ChEMBL document CHEMBL4261536, “Encapsulation of nor-β-lapachone into poly(d,l)-lactide-co-glycolide (PLGA) microcapsules: full characterization, computational details and cytotoxic activity against human cancer cell lines” (Medchemcomm, 2017).

The test system of assay [1] is OVCAR-8. The assay can be described thus: Cytotoxicity against human OVCAR8 cells assessed as decrease in cell viability after 72 hrs by MTT assay. It counts as functional, cell-based. The following applies: OVCAR-8, 72 h. The method, boiled down:
(§1)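 Cells grown in RPMI 1640 with 10% FBS and penicillin/streptomycin at 37°C, 5% CO2. Seeded at 0.1×10⁶ cells/well (HCT-116: 0.7×10⁵). After 24 h, drug in DMSO added at […]; controls got DMSO. Exposure 72 h, with prostate lines read at 24, 72 and 96 h. Then MTT (0.5 mg/mL) for 3 h, formazan dissolved in DMSO, A595 expressed as % of control. IC50 by nonlinear regression from three independent experiments in triplicate.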

In assay [2] the test system is DU-145. As to the kind of experiment: Cytotoxicity against human DU145 cells assessed as decrease in cell viability after 72 hrs by MTT assay. It counts as functional, cell-based. The following applies: DU-145, 72 h. The method, boiled down:
as §1

Assay [3] has as its system PC-3M. The assay can be described thus: Cytotoxicity against human PC3M cells assessed as decrease in cell viability after 72 hrs by MTT assay. It counts as functional, cell-based. The method, boiled down:
as §1
In general terms: Tetrazolium dyes change colour on reduction, which living cells bring about.

The test system of assay [4] is DU-145. As to the kind of experiment: Cytotoxicity against human DU145 cells assessed as decrease in cell viability after 24 hrs by MTT assay. The assay is classed as functional, cell-based. The method, boiled down: as §1
In assay [5] the test system is PC-3. As to the kind of experiment: Cytotoxicity against human PC3 cells assessed as decrease in cell viability using compound loaded PLGA microcapsule after 24 hrs by MTT assay. It counts as functional, cell-based. The method, boiled down:
(§2)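 Drug-loaded PLGA microparticles suspended in PBS pH 7.4 and added at […], 24 h after seeding at 0.1×10⁶ cells/well (HCT-116: 0.7×10⁵). Medium RPMI 1640 with 10% FBS, 37°C, 5% CO2. Incubated 72 h, with DU145, PC3 and PC3M read at 24, 72 and 96 h. MTT 0.5 mg/mL for 3 h, formazan in DMSO, A595 as % of control. IC50 by nonlinear regression, three independent experiments in triplicate.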

In assay [6] the test system is PC-3. The assay can be described thus: Cytotoxicity against human PC3 cells assessed as decrease in cell viability after 24 hrs by MTT assay. It counts as functional, cell-based. The method, boiled down: as §1
Assay [7] concerns PC-3. The assay can be described thus: Cytotoxicity against human PC3 cells assessed as decrease in cell viability using compound loaded PLGA microcapsule after 72 hrs by MTT assay. The following applies: PC-3, 72 h. It counts as functional, cell-based. The method, boiled down: as §2
Assay [8] has as its system PC-3M. The assay can be described thus: Induction of morphological changes in human PC3M cells at 11.2 uM after 24 to 72 hrs by hematoxylin/eosin staining-based light microscopic method. The assay is classed as functional, cell-based. The method, boiled down:
(§3)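 PC3M cells exposed to free or PLGA-encapsulated drug, then stained with hematoxylin/eosin and examined by light microscopy (400×) after 24, 48 and 72 h.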

Assay [9] relates to DU-145. The assay can be described thus: Cytotoxicity against human DU145 cells assessed as decrease in cell viability using compound loaded PLGA microcapsule after 96 hrs by MTT assay. It counts as functional, cell-based. The method, boiled down:
as §2

The subject of assay [10] is DU-145. The assay can be described thus: Cytotoxicity against human DU145 cells assessed as decrease in cell viability using compound loaded PLGA microcapsule after 24 hrs by MTT assay. The assay is classed as functional, cell-based. The method, boiled down: as §2
Assay [11] concerns PC-3M. As to the kind of experiment: Cytotoxicity against human PC3M cells assessed as decrease in cell viability using compound loaded PLGA microcapsule after 72 hrs by MTT assay. The assay is classed as functional, cell-based. The method, boiled down: as §2
Assay [12] relates to SF-295. As to the kind of experiment: Cytotoxicity against human SF295 cells assessed as decrease in cell viability using compound loaded PLGA microcapsule after 72 hrs by MTT assay. It counts as functional, cell-based. The note with it: SF-295, 72 h. The method, boiled down: as §2
The subject of assay [13] is HCT-116. The assay can be described thus: Cytotoxicity against human HCT116 cells assessed as decrease in cell viability after 72 hrs by MTT assay. The assay is classed as functional, cell-based. The following applies: HCT-116, 72 h. The method, boiled down:
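After 24 h, drug in DMSO added at […]; controls got DMSO. Exposure 72 h, with prostate lines read at 24, 72 and 96 h. Then MTT (0.5 mg/mL) for 3 h, formazan dissolved in DMSO, A595 expressed as % of control. IC50 by nonlinear regression from three independent experiments in triplicate.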

In assay [14] the test system is PC-3. As to the kind of experiment: Cytotoxicity against human PC3 cells assessed as decrease in cell viability using compound loaded PLGA microcapsule after 96 hrs by MTT assay. It counts as functional, cell-based. The method, boiled down:
as §2

For assay [15], the system named is DU-145. The assay can be described thus: Cytotoxicity against human DU145 cells assessed as decrease in cell viability using compound loaded PLGA microcapsule after 72 hrs by MTT assay. The assay is classed as functional, cell-based. The note with it: DU-145, 72 h. The method, boiled down: as §2
The test system of assay [16] is PC-3M. As to the kind of experiment: Cytotoxicity against human PC3M cells assessed as decrease in cell viability using compound loaded PLGA microcapsule after 96 hrs by MTT assay. It counts as functional, cell-based. The method, boiled down: as §2
Assay [17] relates to PC-3. The assay can be described thus: Cytotoxicity against human PC3 cells assessed as decrease in cell viability after 72 hrs by MTT assay. The assay is classed as functional, cell-based. The following applies: PC-3, 72 h. The method, boiled down:
as §1

For assay [18], the system named is DU-145. As to the kind of experiment: Cytotoxicity against human DU145 cells assessed as decrease in cell viability after 96 hrs by MTT assay. The assay is classed as functional, cell-based. The method, boiled down:
as §1

Assay [19] relates to PC-3. As to the kind of experiment: Cytotoxicity against human PC3 cells assessed as decrease in cell viability after 96 hrs by MTT assay. The assay is classed as functional, cell-based. The method, boiled down:
as §1

Assay [20] deals with PBMC. As to the kind of experiment: Cytotoxicity against human PBMC assessed as decrease in cell viability after 72 hrs by Alamar blue assay. It counts as cell-based. The method, boiled down:
(§4)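 PBMC isolated from healthy volunteers' blood on Ficoll. Kept in RPMI 1640 with 20% FBS; proliferation induced with 3% phytohemagglutinin. Plated at 2×10⁴ cells/well; after 24 h, test material in PBS pH 7.4 added at […], controls got PBS. Treated 72 h, with Alamar Blue added for the final 24 h. Absorbance at 570 and 600 nm as % of control. IC50 by nonlinear regression from three independent experiments in triplicate.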
(Alamar Blue is a resazurin reagent that responds to reducing activity.)

The test system of assay [21] is HCT-116. As to the kind of experiment: Cytotoxicity against human HCT116 cells assessed as decrease in cell viability using compound loaded PLGA microcapsule after 72 hrs by MTT assay. The note with it: HCT-116, 72 h. It counts as functional, cell-based. The method, boiled down: as §2
Assay [22] concerns PC-3M. As to the kind of experiment: Cytotoxicity against human PC3M cells assessed as decrease in cell viability using compound loaded PLGA microcapsule after 24 hrs by MTT assay. It counts as functional, cell-based. The method, boiled down:
as §2

The test system of assay [23] is PC-3M. As to the kind of experiment: Cytotoxicity against human PC3M cells assessed as decrease in cell viability after 24 hrs by MTT assay. The assay is classed as functional, cell-based. The method, boiled down: as §1
Assay [24] concerns PC-3M. As to the kind of experiment: Induction of morphological changes in human PC3M cells at 5.4 uM using compound loaded PLGA microcapsule after 24 to 72 hrs by hematoxylin/eosin staining-based light microscopic method. It counts as functional, cell-based. The method, boiled down: as §3
In assay [25] the test system is PC-3M. The assay can be described thus: Cytotoxicity against human PC3M cells assessed as decrease in cell viability after 96 hrs by MTT assay. The assay is classed as functional, cell-based. The method, boiled down: as §1
Assay [26] relates to PBMC. The assay can be described thus: Cytotoxicity against human PBMC assessed as decrease in cell viability using compound loaded PLGA microcapsule after 72 hrs by Alamar blue assay. The assay is classed as cell-based. The method, boiled down: as §4
Assay [27] relates to OVCAR-8. As to the kind of experiment: Cytotoxicity against human OVCAR8 cells assessed as decrease in cell viability using compound loaded PLGA microcapsule after 72 hrs by MTT assay. It counts as functional, cell-based. The note with it: OVCAR-8, 72 h. The method, boiled down:
as §2

For assay [28], the system named is SF-295. The assay can be described thus: Cytotoxicity against human SF295 cells assessed as decrease in cell viability after 72 hrs by MTT assay. The note with it: SF-295, 72 h. It counts as functional, cell-based. The method, boiled down: as §1

In brackets after ≈: the same amount, converted by molar mass. Activity calls are given as the source filed them. The calls are words filed in the database; no cut-off is given here.

By IC50 is commonly meant the concentration at which inhibition is half-maximal. On to `COc1cccc2c1C(=O)c1c(O)c3c(c(O)c1C2=O)C[C@@](O)(C(=O)CO)C[C@@H]3O[C@H]1C[C@H](N)[C@H](O)[C@H](C)O1` [DOXORUBICIN], for which the results for the IC50 in assay [1], in assay [2] and in assay [3] were 0.62 µM, 0.153 µM and 0.368 µM, respectively.
As for `CC1(C)CC2=C(O1)c1ccccc1C(=O)C2=O` [NOR-BETA-LAPACHONE], the result in assay [4], in assay [5], in [6], in assay [8], in assay [9] and in assay [10] was Active. In addition, the outcome in assay [14], in assay [18], in [19] and in [24] was Active. Further, the IC50 in assay [1] is 2.58 µM; in [7], 1.85 µM; in assay [2], 1.39 µM; in assay [3] it was 8.97 µM; in assay [11] it was 4.59 µM; in assay [12], 7.4 µM. Besides, the 50% inhibitory concentration (IC50) was 1.57 µM in assay [13]; 2.38 µM in assay [15]; 1.4 mg/L (≈ 6.14 µM) in [16]; 1.45 µM in assay [17]; 10 µM in [20]; 7.48 µM in assay [21]. Moreover, the 50% inhibitory concentration (IC50) amounted to 2.44 mg/L (≈ 10.7 µM) in [22]; 1.89 mg/L (≈ 8.27 µM) in [23]; 1.79 mg/L (≈ 7.83 µM) in [25]; 10 µM in assay [26]; 13.7 µM in assay [27]; 1.45 µM in [28].
